Assay results from PMC2248718 (The Journal of General Physiology, 2008).

Legend:
[1] = tested on: ED-mutated SUR2A (entire deletion and Q/N mutants) coexpressed with Kir6.2, HEK293 membranes; assay: 8-azido-[γ-32P]ATP photoaffinity labeling, post-incubation with ADP, ED mutants; format: binding; details: ED-mutated constructs; MgADP 0.05 to 1.0 mM
[2] = molecular target: wild-type SUR2A/Kir6.2 KATP channels expressed in HEK293 cells (UniProt P70170+Q14654); assay: Inside-out patch-clamp of recombinant wild-type KATP channels; format: cell-based; details: WT
[3] = tested on: ED mutant SUR2A/Kir6.2 channels; assay: Inside-out patch-clamp of ED domain mutant KATP channels; format: cell-based; details: ED mutants; 300 μM MgADP, channels inhibited by 300 μM ATP
Procedure, shortened: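 SUR2A (wild type or ED-mutated) was transiently cotransfected with Kir6.2 (5 μg:1 μg, plus 0.5 μg GFP reporter) into HEK293 cells grown in DMEM/10% FBS/2 mM glutamine, and recorded 48–72 h later. Inside-out patches at −60 mV, 32 ± 1°C. Pipette (mM): KCl 140, CaCl₂ 1, MgCl₂ 1, HEPES-KOH 5, pH 7.3. Bath (mM): KCl 140, MgCl₂ 1, EGTA 5, HEPES-KOH 5, pH 7.3, with nucleotides and drugs added.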

[4] = molecular target: wild-type SUR2A (NBD1) coexpressed with Kir6.2, HEK293 membranes (Mus musculus, UniProt P70170); assay: 8-azido-[γ-32P]ATP photoaffinity labeling, post-incubation with ADP, wild type; format: binding; details: WT; MgADP titration 0.05 to 1.0 mM
[5] = molecular target: SUR2A entire deletion (Δ948–962)/Kir6.2 KATP channels expressed in HEK293 cells (UniProt P70170+Q14654, DEL948-962); assay: Inside-out patch-clamp of entire ED deletion KATP channels; format: cell-based; details: glyburide 10 μM, monophasic response
[6] = tested on: SUR2A entire Q/N mutant/Kir6.2 KATP channels expressed in HEK293 cells; assay: Inside-out patch-clamp of entire Q/N mutant KATP channels; format: cell-based; details: glyburide 10 μM

## Nc1ncnc2c1ncn2[C@@H]1O[C@H](COP(=O)([O-])OP(=O)([O-])O)[C@@H](O)[C@H]1O.[Mg+2] [MgADP]
[1]
  Effect of MgADP on 8-azido-[γ-32P]ATP labeling: did not affect labeling
[2]; 300 μM MgADP, channels inhibited by 300 μM ATP
  Reversal of ATP-induced channel inhibition by MgADP: readily reversed
[3]
  Reversal of ATP-induced channel inhibition by MgADP: unable to reverse such inhibition
[4]
  MgADP concentration at maximum increase of 8-azido-[γ-32P]ATP labeling: 500 µM

## COc1ccc(Cl)cc1C(=O)NCCc1ccc(S(=O)(=O)NC(=O)NC2CCCCC2)cc1 [glyburide]
[5]
  Glyburide-induced reduction in overall channel activity: 21 ± 5%
[2]; glyburide 10 μM, 300 μM MgADP
  Pattern of glyburide blockade in the presence of MgADP: both phases were blunted
[2]; glyburide 10 μM, AMP-PNP 50 μM
  Profile of glyburide inhibition in the presence of AMP-PNP: indistinguishable from the effect of glyburide in the absence of nucleotides
[2]; glyburide 10 μM, no nucleotides
  Fast phase: instantaneous blockade, fraction of the channel population: 59 ± 11%
[2]; glyburide 10 μM, no nucleotides, within 2–3 min
  Slow phase: gradual dissipation of channel activity: 93 ± 3%
[6]
  Glyburide responsiveness compared with wild type: reduced glyburide responsiveness

## CC(N/C(=N\C#N)Nc1ccncc1)C(C)(C)C (centres unmarked) [pinacidil]
[2]; 50 μM pinacidil, 300 μM ATP, relative to activity in the absence of nucleotides
  Channel activity reversed by pinacidil against ATP inhibition: close to the maximum level
